Compounds with a hit are over-represented: about 2.2% of the library has one in this group of screens.
DDE Tn6 FP inh – disrupts Tn6 cyclic peptide binding to fibrin D-Dimer-E complex. 370,000 tested, 0.21% active. AID 720509. P02675. inhibition, % at 8.3 µM. Fibrin DD(E) TRITC-Tn6 fluorescence polarization displacement;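 active = inhibition above a per-campaign cutoff: mean of compounds within control limits plus 3 SD, cut at about 15% in these data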;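 also: 0% = median of all compound wells on the plate and 100% = blocking peptide control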
MT1-MMP act inh – blocks activation of human MT1-MMP. P50281. HT1080 RFP-PRO-GFP cells, GFP/RFP ratio fluorescence, overnight; percent of plate control window, DMSO zero. GFP/RFP ratio change, % at 20 µM. 360,000 tested, 0.061% active. AID 651647;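 active = GFP/RFP ratio change of at least 30% with cell ATP level not reduced by more than half and red fluorescence within 50% of control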
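Assay system: HT1080 RFP-PRO-GFP cells | Dosing: 20 µM single dose, 1% DMSO | Incubation: Cells overnight before dosing, compound overnight, 37 °C, 5% CO2 | Evaluation: GFP/RFP fluorescence ratio | Control set: DMSO-only wells and HT1080 RFP-L50D-GFP cell wells as references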
proKLK7 act – activates the human kallikrein-7 zymogen | P49862 | purified proKLK7, EDANS-DABCYL substrate fluorescence; 100% is mature enzyme control, 0% vehicle | activation, % at 7 µM | 370,000 tested, 0.9% active | AID 652039;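 active = activation above the mean of all tested compounds plus 3 SD, computed per campaign excluding outliers beyond control limits, cut at about 13% in these data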
Target sequence (P49862 whole entry, looked up): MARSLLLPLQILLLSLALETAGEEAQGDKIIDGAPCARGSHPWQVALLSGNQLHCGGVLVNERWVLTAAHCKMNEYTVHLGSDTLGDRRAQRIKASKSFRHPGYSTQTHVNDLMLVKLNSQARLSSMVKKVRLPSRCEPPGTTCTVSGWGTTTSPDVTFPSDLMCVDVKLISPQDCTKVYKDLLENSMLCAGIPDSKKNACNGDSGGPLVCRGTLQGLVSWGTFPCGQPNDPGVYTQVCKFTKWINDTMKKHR
Tn7 DDE FP – inhibitors of Tn7 peptide binding to human fibrin DD(E); 370,000 tested, 0.13% active; FP displacement of FITC-Tn7 peptide from fibrin DD(E); 0% = median of compound wells per plate; inhibition, % at 8.3 µM;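 active = inhibition above the mean of compounds falling within the control limits plus 3 SD of them, cut at about 14% in these data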;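 also: 0% = plate median of compound wells and 100% = 10 µM Aha-Tn7 peptide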
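Test system: human clot-derived fibrin DD(E) complex / Quantity: 2 µM final DD(E) protein / Incubation: 10 min plus 3 h, room temperature / Measured by: fluorescence polarization / Benchmarks: high control of 10 µM Aha-Tn7 peptide / Replicates: singlicate testing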
SKN-1 inh – blocks SKN-1 activity in C. elegans; C. elegans VP596 Pgst-4::GFP/RFP ratio, acrylamide-induced, 24 h; inhibition, % at 21.8 µM; 360,000 tested, 0.49% active; AID 624304;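 active = interference check ratio from 0.5 to 1.5 plus GFP to RFP signal ratio inhibition reaching or exceeding a fixed threshold, cut at about 30% in these data, passing the limit was not always enough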
Neddylation inh – inhibitors of human cullin neddylation; TR-FRET cullin neddylation, biochemical; calls only at 25 µM; 360,000 tested, 0.58% active; AID 651699; in the data active = inhibition above about 36%
proKLK7 act conf – proKLK7 activation, confirmation; activation, % at 7 µM; purified proKLK7, EDANS-DABCYL substrate fluorescence; scaled: vehicle 0, mature enzyme 100; 3,200 tested, 68% active; shares compounds with proKLK7 act; AID 686949;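 active = activation, as change over the incubation, above the mean of all tested compounds plus 3 SD, cut at about 13% in these data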
EDANS interfere – optically interferes with EDANS-DABCYL signal, flagging KLK7 hits; shares compounds with proKLK7 act; EDANS-DABCYL substrate fluorescence interference, no enzyme, 4 h; solvent 0%, active enzyme control 100%; 3,200 tested, 80% active; AID 686952; activation, % at 7 µM;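 active = activation above the all-compound mean plus 3 SD, ignoring values outside control-based bounds, cut at about 4.8% in these data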;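 also: value is the 4 h activation minus the activation read at time zero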
EDANS interf – EDANS fluorescence interference in dose response, no enzyme; shares compounds with proKLK7 act; EDANS-DABCYL peptide fluorescence interference; EC50, µM; 250 tested, 20% active;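 active = compounds that raise the fluorescence signal in this interference counterscreen, with EC50 at or below 10 µM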;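 also: intact quenched peptide substrate alone read at 355 nm excitation and 520 nm emission; signal is fluorescence gain from T0 to T4 after four hours at room temperature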
Starred values were filed as active, the others as inactive; i = inactive; nt = no result given.

SMILES | DDE Tn6 FP inh | MT1-MMP act inh | proKLK7 act | Tn7 DDE FP | SKN-1 inh | Neddylation inh | proKLK7 act conf | EDANS interfere | others
Nc1ccc2nc(-c3ccccc3)sc2c1 | -4 | -6 | 63* | 3 | 82* | i | 63* | 68*
CCCc1cc(=O)oc2c3c(cc(OCC(=O)NCC4CCC(C(=O)O)CC4)c12)OC(C)(C)CC3 (stereo not drawn) | -3 | 16 | -2 | 5 | 3 | nt | nt | nt
Cc1cc(=O)oc2c(CN3CCCCC3)c(O)c(Cl)cc12 | -7 | -2 | 61* | -5 | -27 | nt | 61* | 60*
CC1=CC(c2ccccc2)n2nc(N3C(=O)C4CC=CCC4C3=O)nc2N1 (stereo not drawn) | -3 | 9 | 113* | 0 | 17 | nt | 211* | 191*
CCCCC1C(C#N)=C(C)NC2=C1C(=O)CC(C)(C)C2 (stereo not drawn) | 1 | -2 | 41* | 2 | 0 | nt | 22* | 25*
COc1ccc(OC)c(C2C3=C(CC(C)(C)CC3=O)Nc3nnnn32)c1 (stereo not drawn) | -5 | 0 | -3 | 2 | -5 | i | nt | nt
COc1ccc(-c2cn3nc(C)c(C)nc3n2)cc1OC | 1 | 1 | -1 | 4 | 3 | i | nt | nt
Cc1ccc(/C=C2/NC(=O)N(Cc3ccccc3)C2=O)s1 | 10 | -68 | 17* | -4 | 4 | i | 5 | -24
N#CC1=C(N)Oc2cc3ccccc3cc2C1c1cccnc1 (stereo not drawn) | 9 | -13 | 0 | 7 | -21 | i | nt | nt
CCOC(=O)CC(=O)Nc1cc2ccc(OC)c(OC)c2cc1C(=O)OCC | 4 | 3 | 16* | -7 | 2 | nt | -24 | -25
Cc1cc(=O)oc2cc(O)cc(OCc3ccccc3)c12 | -2 | -1 | 35* | 1 | 12 | nt | 66* | 78*
COc1ccc2sc(C)[n+](C)c2c1 | -1 | 5 | -1 | 0 | -1 | i | nt | nt
CC(=O)Oc1ccc2c(C)cc(=O)oc2c1 | -2 | -3 | 60* | 3 | -16 | nt | 540* | 531*
COc1cccc2[nH]c3c(N4CCCC(C)C4)ncnc3c12 (stereo not drawn) | -3 | 20 | 5 | 2 | 21 | nt | nt | nt
Cc1nnsc1C(=O)NNS(=O)(=O)c1cc(C(F)(F)F)cc(C(F)(F)F)c1 | -2 | 1 | 1 | -3 | -6 | i | nt | nt
Cc1cc(NCCCN2CCOCC2)n2c(nc3ccccc32)c1C#N | -5 | 3 | 31* | 11 | 27 | nt | 66* | 64*
CCOC(=O)c1[nH]c2cc(OC)c(OC)cc2c1NC(=O)CCN1CCSCC1 | -3 | 5 | 16* | 4 | 1 | nt | 12 | 8.7*
CC1=C(C(=O)N2CCOCC2)C(c2ccccc2F)C2=C(CC(C)(C)CC2=O)N1 (stereo not drawn) | -5 | -2 | 9 | -3 | -1 | nt | nt | nt
Cc1c(C)c2c(OCC(=O)N[C@@H](C)C(=O)O)cc3c(c2oc1=O)CCC(C)(C)O3 | 1 | 4 | 31* | 4 | 9 | nt | 72* | 69*
CC(C)N(C(=O)[C@H]1C[C@H](CC(=O)NCCN2CCOCC2)C(=O)N2CCc3c([nH]c4cc(-c5ccco5)ccc34)[C@]12C)C(C)C | -4 | -1 | 124* | 8 | -6 | nt | 120* | 127*
Oc1c(Br)cc(C=Nc2ccc3nc(-c4ccccc4)[nH]c3c2)c(O)c1Br | -6 | nt | -12 | -8 | nt | nt | nt | nt
O=C(O)c1cccc(C(=O)c2cccc(C(=O)O)c2)c1 | 1 | -2 | 0 | 2 | 0 | i | nt | nt
CN(C)CCCNC(=O)c1cccc(-c2cnc3cccnn23)c1 | -2 | 5 | 54* | -5 | 20 | nt | 60* | 62*
Cc1ccc(N2CC(=O)N(NC(=O)c3sc4nc(C)cc(C)c4c3N)CC2=O)cc1 | 4 | 0 | 86* | 4 | -4 | i | 23* | 21*
COc1ccc(CCC(=O)NCCS(=O)(=O)N2CCN(c3ccccc3F)CC2)cc1 | -5 | 1 | 0 | -4 | 7 | i | nt | nt
SMILES | DDE Tn6 FP inh | MT1-MMP act inh | proKLK7 act | Tn7 DDE FP | SKN-1 inh | Neddylation inh | proKLK7 act conf | EDANS interfere | others
CC(C)Oc1ccc2c3c(c(=O)oc2c1)CCC3 | -3 | 2 | 1 | 1 | 8 | nt | nt | nt
CC(=O)c1cc2c(cc1NS(=O)(=O)c1ccccc1Br)OCO2 | 3 | 1 | 41* | -1 | 3 | i | 15* | 5.3* | EDANS interf=>70
Nc1nc2c(C(=O)N3CCCC3)nnn2c2ccccc12 | -6 | nt | 19* | -4 | nt | nt | 22* | 20*
Cc1ccc(S(=O)(=O)CCC(=O)Oc2ccc3c(C)cc(=O)oc3c2)cc1 | 1 | 1 | 24* | 4 | -2 | nt | 123* | 109*
COc1cc(C2C(C#N)=C(N)OC3=C2C(=O)CC(C)(C)C3)c([N+](=O)[O-])cc1OC (stereo not drawn) | 4 | -56 | 20* | -6 | -11 | i | 21* | 18*
COc1cccc(-n2c(SCC(=O)NC(C)(C)C)nnc2-c2ccoc2C)c1 | 0 | 8 | 1 | 2 | 11 | i | nt | nt
O=C(CSc1nc(O)cc(=O)n1-c1ccccc1)Nc1ccccn1 | 2 | 0 | 0 | -7 | -3 | i | nt | nt
O=[N+]([O-])c1cnn(-c2nc(-c3ccco3)cc(C(F)(F)F)n2)c1 | 4 | 5 | 0 | 2 | 3 | i | nt | nt
O=C1Cc2ccccc2C(c2ccc(Cl)cc2)N1 (stereo not drawn) | 2 | 3 | 0 | 0 | -6 | i | nt | nt
COc1cccc(Oc2coc3c(CN4CCOCC4)c(O)ccc3c2=O)c1 | -2 | 2 | 181* | 2 | 1 | nt | 64* | 61*
Cc1[nH]nc2c1C(c1ccccc1)C1=C(CC(C)(C)CC1=O)N2 (stereo not drawn) | 0 | 5 | nt | 2 | -5 | i | nt | nt
Cc1cccc(NC(=S)N/N=C2\CC(C)(C)Oc3ccc(O)cc32)c1 | 0 | 1 | -10 | -2 | 7 | i | nt | nt
O=c1cc(C(F)F)oc2c1ccc1ccccc12 | 5 | 21 | 17* | -1 | 9 | nt | 18* | 19*
O=c1cc(N2CCc3ccccc32)[nH]c(=O)n1-c1ccccc1 | -5 | 0 | -1 | 1 | 10 | i | nt | nt
